In PubChem BioAssay AID623869 (Vanderbilt High Throughput Screening Facility, 2012):
About 75 (4%) of roughly 2,100 compounds were called active. The sample holds actives, similar compounds and a random draw of the others, so the mix is not that of the screen.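 Rule for the calls: active = calcium fluorescence trace judged by eye to show a response, as agonist, enhancer of the glutamate response, or inhibitor; inactive = trace judged by eye to show no response.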

Target: Metabotropic glutamate receptor 8 (Rattus norvegicus) (UniProt P70579)
Sequence (P70579 whole entry, looked up): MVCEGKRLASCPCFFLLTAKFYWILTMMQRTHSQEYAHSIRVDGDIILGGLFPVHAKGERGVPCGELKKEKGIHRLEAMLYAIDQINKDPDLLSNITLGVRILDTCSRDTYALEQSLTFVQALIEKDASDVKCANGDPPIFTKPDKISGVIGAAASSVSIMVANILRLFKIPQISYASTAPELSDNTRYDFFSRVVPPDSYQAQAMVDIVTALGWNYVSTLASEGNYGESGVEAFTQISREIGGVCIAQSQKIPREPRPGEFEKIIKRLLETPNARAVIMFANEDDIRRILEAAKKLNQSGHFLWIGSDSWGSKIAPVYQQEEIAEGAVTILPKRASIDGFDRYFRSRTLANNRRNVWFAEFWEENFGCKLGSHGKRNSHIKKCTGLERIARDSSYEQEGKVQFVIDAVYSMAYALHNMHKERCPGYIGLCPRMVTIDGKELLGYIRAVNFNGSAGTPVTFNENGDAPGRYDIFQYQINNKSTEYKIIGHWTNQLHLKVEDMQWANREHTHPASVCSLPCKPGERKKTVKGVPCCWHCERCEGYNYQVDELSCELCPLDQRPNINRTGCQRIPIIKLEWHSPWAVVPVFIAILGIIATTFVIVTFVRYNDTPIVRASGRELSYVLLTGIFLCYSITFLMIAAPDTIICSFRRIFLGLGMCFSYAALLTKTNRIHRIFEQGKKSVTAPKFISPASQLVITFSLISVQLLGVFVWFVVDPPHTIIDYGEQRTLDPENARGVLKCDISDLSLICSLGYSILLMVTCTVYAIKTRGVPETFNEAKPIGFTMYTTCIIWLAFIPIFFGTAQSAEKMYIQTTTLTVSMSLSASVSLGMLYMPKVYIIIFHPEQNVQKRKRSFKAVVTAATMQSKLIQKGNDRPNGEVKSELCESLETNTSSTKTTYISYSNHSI
Assay: mGlu8-mediated intracellular calcium response modulators – cell-based, HEK293 rmGlu8, Gqi9 chimera, Fluo-4 calcium, counter-screen for GIRK activator project, confirmation (AID 623869)
Conditions: HEK293 rmGlu8/Gqi9 calcium flux, Fluo-4 fluorescence; glutamate at EC20 added after compound
Procedure, shortened: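 Material: rat mGlu8 HEK-293 cells with transient Gqi9; medium: HEPES-buffered HBSS, pH 7.4; reagent: EC20 glutamate; dosing: one dose, 20 µM addition solution, 0.2% DMSO; incubation: compound 4 min before glutamate, then 2 min recording; measured by: Fluo-4 calcium fluorescence, 1 Hz; evaluation: F/F0 fluorescence traces judged visually for each well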

| SMILES | outcome |
| --- | --- |
| CC(C)(C)c1ccc(C(=O)NC(=S)Nc2nc3c(s2)CCCC3)cc1 | active; 2 |
| Cc1ccc(C(=O)NNC(=S)NC(=O)c2ccc(Cl)cc2Cl)cc1 | inactive; 4 |
| Cn1c(=O)c2c(nc(-n3ccnc3)n2Cc2ccccc2)n(C)c1=O | inactive; 0 |
| Cc1cccc(N2C(=O)CS/C2=N\NC(=O)c2ccc(Cl)cc2)c1C | active; 2 |
| CC1=NCCN1S(=O)(=O)c1cc(Cl)ccc1Cl | inactive; 0 |
| Cc1ccccc1C(=O)Nc1nc(=S)ss1 | active; 1 |
| CCOC(=O)Cc1csc(NC(=S)NC(=O)c2ccccc2Br)n1 | inactive; 0 |
| CCC(=O)N1CCN(c2ccccc2NC(=O)COc2cccc(C)c2)CC1 | inactive; 0 |
| CSc1nc(N2CCOCC2)c2c(c1C#N)CC(C)(C)OC2 | inactive; 0 |
| Cc1cc(C)c2nc(SCC(=O)NCCC3=CCCCC3)cc(C)c2c1 | inactive; 0 |
| C=CCN(CC=C)C(=S)NC(=O)c1ccc(C)c(Br)c1 | inactive; 0 |
| Cc1ccccc1-n1c(SCc2ccccn2)nc2n[nH]c(C)c2c1=N | active; 2 |
| CNc1nc(Cl)nc(NC(C)(C)C)n1 | active; 2 |
| O=C(NC(=S)NCCc1ccccc1)c1ccccc1 | inactive; 0 |
| Cc1ccc(C(=O)Nc2nc(-c3ccccc3)c(-c3ccccc3)o2)cc1 | inactive; 0 |
| O=C1c2ccccc2NC(c2ccc(-c3ccc(Br)cc3)o2)N1O (centres undefined) | inactive; 0 |
| O=C(NC(=S)N1CCN(c2ccc(Cl)cc2[N+](=O)[O-])CC1)c1ccco1 | inactive; 0 |
| CCOc1ccc(-c2nnc(NC(=O)c3ccc(OCC(C)C)c(OC)c3)o2)cc1 | inactive; 0 |
| CCOC(=O)c1sc2ncnc(NCc3ccco3)c2c1C | active; 2 |
| COc1cc(/C=C2\S/C(=N/S(=O)(=O)c3ccc(C)cc3)NC2=O)c([N+](=O)[O-])cc1OC | active; 2 |
| COC(=O)C1=NN(C(=O)c2ccc(Cl)cc2)C(O)(c2ccccc2)C1 (centres undefined) | inactive; 4 |
| O=C1NC(=S)SC1=C1CCCCCC1 | inactive; 0 |
| CC1(C)CC(=O)C2=C(C1)OC(/N=C/N1CCOCC1)=C(C#N)C2c1ccccc1 (centres undefined) | inactive; 0 |
| COC(=O)C1=NN(C(=O)c2ccc(C)cc2)C(O)(c2ccc(Cl)cc2)C1 (centres undefined) | inactive; 4 |
| COc1ccc(C(=O)NC(=S)N(Cc2ccccc2)Cc2ccccc2)cc1 | inactive; 0 |
| Cc1cccc(C(=O)NC(=S)Nc2ccccc2C(F)(F)F)c1 | inactive; 0 |
| CCCc1ccc(C(=O)N2CCN(c3ccccc3OCC)CC2)cc1 | inactive; 0 |

| SMILES | outcome |
| --- | --- |
| Cc1onc(-c2ccccc2)c1C(=O)NNC(=S)NC(=O)c1ccc(Br)cc1 | active; 1 |
| COc1ccc(CNc2nc(-c3cccnc3)nn2C(=O)c2ccco2)cc1 | active; 2 |
| CCCn1c(=O)c2ccccc2n2c(SCCOc3ccccc3F)nnc12 | active; 2 |
| O=C1Nc2ccccc2C12OCC1(CO2)COC2(OC1)C(=O)Nc1ccccc12 (centres undefined) | active; 2 |
| Cc1cccc(C(=O)NC(=S)NNC(=O)c2ccccc2Cl)c1 | active; 1 |
| CCNC(=S)Nc1nc2c(cc1C(=O)OCC)CCCC2 | active; 2 |
| Cc1ccc(C)c(NC(=S)NNC(=O)c2cc3c(s2)CCC(C)C3)c1 (centres undefined) | inactive; 0 |
| COc1ccc(NC(=O)C(=O)NNC(=O)c2cccs2)cc1 | inactive; 0 |
| CCCn1c(=O)c2ccccc2n2c(SCC(=O)N3CCc4ccccc4C3)nnc12 | inactive; 0 |
| CCCN(CCC)C(=S)NC(=O)c1ccc(Cl)cc1Cl | inactive; 0 |
| CC(C)CNC(=S)NC(=O)c1ccccc1Cl | inactive; 0 |
| O=C(Nc1nnc(-c2ccccc2Cl)o1)c1ccc(S(=O)(=O)N2CCCCCC2)cc1 | inactive; 3 |
| Cc1ccccc1NC(=S)NC(=O)CCc1ccccc1 | inactive; 0 |
| COC(=O)CSc1nc2ncccc2[nH]1 | inactive; 0 |
| COc1ccc(NC(=O)C(=O)NNC(=O)c2cccs2)c(OC)c1 | inactive; 0 |
| COc1ccc(NC(=S)Nc2ccc(OCc3ccccc3)cc2)cc1OC | inactive; 0 |
| Cc1[nH]n2c(=O)cc(C(C)(C)C)nc2c1-c1ccccc1 | inactive; 0 |
| O=c1c2ccccc2nc(-c2cccc(Cl)c2)n1O | inactive; 0 |
| Cc1cccc(C(=O)CC(=O)c2cc(Cl)ccc2O)c1 | inactive; 0 |
| O=C(COc1ccccc1Cl)NC(=S)N1CCc2ccccc21 | inactive; 0 |
| COC(=O)c1ccccc1NC(=S)NC(=O)c1ccc(C)cc1 | inactive; 0 |
| O=C(NNC(=O)c1cccs1)Nc1cccc(Cl)c1 | inactive; 0 |
| Cc1ccnc(NC(=S)NC(=O)c2cccs2)c1 | inactive; 0 |
| CC(=O)c1cccc(NC(=S)NC(=O)c2cccc(Cl)c2)c1 | inactive; 0 |
| CCn1c(SCC(N)=O)nc2sc3c(c2c1=O)CCCC3 | inactive; 0 |
| O=C(C1CCN(S(=O)(=O)c2cccc3cccnc23)CC1)N1CC=C(c2ccccc2)CC1 | inactive; 0 |
| Oc1ccccc1CNc1ccc(Br)cn1 | active; -1 |
